High-throughput results as filed in PubChem.
NPY1 pot ag: human NPY-Y1 potentiation or agonism, primary screen | P25929 | NPY-Y1 expressing cells, potentiator/agonist activation | activation, % at 3.6 µM | actives 0.37% (n = 220,000); in the data active = activation above about 33%, passing the limit was not always enough;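 note: cells stimulated with NPY at EC10 then isoproterenol at EC100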
NPY-Y1 antag: blocks the human neuropeptide Y Y1 receptor. HEK293-CNG Y1 cells, membrane potential fluorescence; NPY at EC95, then isoproterenol. AID 1040. actives 1% (n = 200,000). inhibition, % at 3.6 µM;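 active = inhibition above the campaign mean inhibition of all tested compounds plus 3 SD, cut at about 20% in these data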
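Material: HEK293 Y1/CNG channel cell line; also added: NPY (25 nM), isoproterenol (1 µM), Ro 20-1724 (25 µM); doses: one concentration, 3.6 µM, in 0.4% DMSO; schedule: compound incubation 1 h at room temperature, readout 45 min post-stimulation; technique: membrane potential fluorescence; measure: fluorescence ratio normalized to % inhibition between controls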
NPY-Y2 antag: blocks the human neuropeptide Y Y2 receptor | inhibition, % at 2.7 µM | actives 0.99% (n = 140,000) | NPY-Y2 expressing cells, antagonist mode | P49146; in the data active = inhibition above about 17%
Furin inhibitor: inhibitors of human furin. purified furin, fluorogenic substrate cleavage. inhibition, % at 20 µM or 30 µM. actives 0.061% (n = 220,000). AID 463115; in the data active = inhibition above about 25%
Target sequence (P09958 108-714 limits assumed): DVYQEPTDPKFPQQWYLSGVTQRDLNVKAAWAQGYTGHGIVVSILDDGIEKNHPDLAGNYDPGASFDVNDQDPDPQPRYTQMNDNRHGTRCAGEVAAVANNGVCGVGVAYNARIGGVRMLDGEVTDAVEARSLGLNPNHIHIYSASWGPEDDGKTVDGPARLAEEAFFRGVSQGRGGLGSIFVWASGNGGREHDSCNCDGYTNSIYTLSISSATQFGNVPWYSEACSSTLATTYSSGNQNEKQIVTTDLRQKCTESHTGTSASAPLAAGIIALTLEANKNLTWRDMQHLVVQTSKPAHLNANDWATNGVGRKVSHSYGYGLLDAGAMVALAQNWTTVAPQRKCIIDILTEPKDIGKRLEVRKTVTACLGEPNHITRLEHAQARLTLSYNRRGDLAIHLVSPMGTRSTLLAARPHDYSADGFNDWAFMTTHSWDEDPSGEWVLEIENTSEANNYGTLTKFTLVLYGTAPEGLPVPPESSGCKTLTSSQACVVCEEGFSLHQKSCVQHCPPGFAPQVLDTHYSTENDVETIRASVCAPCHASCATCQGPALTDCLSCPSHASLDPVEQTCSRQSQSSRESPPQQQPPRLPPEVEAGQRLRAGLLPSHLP
KCC2 mod: KCC2 (human) Cl- transport modulation; Q9H2X9; KCC2 cells, thallium flux FluoZin-2 fluorescence; B-score of Tl+ flux slope (higher = more flux/activation; lower = inhibition) at 10 µM; actives 2.2% (n = 190,000); AID 1456;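 active = thallium flux slope and its plate-corrected score both differing from the plate sample mean at a set confidence after two filtering rounds, in either direction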;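 note: slope of fluorescence scaled to starting intensity during 10 to 20 s after thallium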
NPY2 pot ag: human NPY-Y2 potentiation or agonism, primary screen; cells expressing NPY-Y2, potentiator/agonist read-out; activation, % at 3.6 µM; actives 0.45% (n = 220,000); in the data active = activation above about 27%;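 note: cells stimulated with NPY near EC25 plus isoproterenol at EC100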
KCC2 secondary: confirmation of human KCC2 transport modulators; shares compounds with KCC2 mod; HEK293-KCC2, thallium flux, FluoZin2 fluorescence; stronger effect = higher value; normalised thallium flux (F/F0 slope) at 10 µM; actives 15% (n = 3,700); AID 1713;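 active = thallium flux slope above the same plate's solvent-only control mean plus 3 SD; inconclusive = the two replicate wells disagree; inactive = no significant difference from solvent-only control wells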
KCC2 bumet counter: bumetanide-insensitive thallium flux in KCC2 cells with ouabain, counter-screen; shares compounds with KCC2 mod; HEK293-KCC2 + bumetanide/ouabain, thallium flux FluoZin2; stronger effect = higher value; normalized thallium flux at 10 µM; actives 49% (n = 3,700); AID 1714;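 active = thallium entry rate above the same plate's blocked-transporter control wells by more than 3 SD; inconclusive = the two repeat wells disagree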;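 note: raw slope of fluorescence over initial fluorescence between 10 and 20 s after thallium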
KCC2 secondary2: confirmation of human KCC2 transport modulators. actives 23% (n = 3,700). AID 1715. shares compounds with KCC2 mod. HEK293-KCC2, thallium flux FluoZin2 fluorescence; actives lie on both sides; F/F0 rise rate, 10–20 s post-thallium. normalized thallium flux at 10 µM;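 active = thallium flux slope more than 3 SD above or below the plate's solvent-only control mean, mostly below; inconclusive = the two repeat wells disagreed; inactive = no significant shift from solvent-only controls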
HEK293 Tl flux: counter-screen for KCC2 modulators: effect in parental HEK293 cells; AID 1716; shares compounds with KCC2 mod; actives 46% (n = 3,700); thallium flux rate (normalised fluorescence) at 10 µM; thallium flux FluoZin2, ouabain; baseline-ratio fluorescence slope, 10–20 s after thallium;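 active = thallium flux rate significantly above the same plate's solvent-only control wells, beyond their mean plus 3 SD; inconclusive = the two replicate wells gave conflicting results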
KCC2 ouabain: confirmation of human KCC2 modulators with ouabain; shares compounds with KCC2 mod; actives 48% (n = 3,700); raw Tl+ flux slope (below DMSO = inhibition, above = activation) at 10 µM; AID 1717; HEK293-KCC2, thallium flux FluoZin2 fluorescence; bidirectional: low = inhibitor, high = activator;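 active = thallium flux slope beyond 3 SD from same-plate DMSO control mean in most replicates, usually higher, sometimes lower; inconclusive = repeat tests gave conflicting results; inactive = no significant difference from controls in most replicates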;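 note: slope of initial-normalized fluorescence between seconds 10 and 20 after thallium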
HEK counter2: acts in parental HEK cells, second KCC2 counter-screen; thallium flux slope at 10 µM; HEK293 parental, thallium flux FluoZin-2 fluorescence slope; AID 1718; shares compounds with KCC2 mod; actives 33% (n = 3,700);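 active = thallium flux slope above the same plate's solvent-control mean plus 3 SD in both duplicate wells; inconclusive = duplicate wells that disagreed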;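 note: run without ouabain in cells lacking the KCC2 cotransporter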
Hits are given with their value; - = inactive; ? = inconclusive; . = no result shown. This is a sample that favours compounds with a hit; in the whole collection about 3.7% have one here.

SMILES | NPY1 pot ag | NPY-Y1 antag | NPY-Y2 antag | Furin inhibitor | KCC2 mod | NPY2 pot ag | KCC2 secondary | KCC2 bumet counter | KCC2 secondary2 | HEK293 Tl flux | KCC2 ouabain | HEK counter2
Cc1ccccc1-c1nc(CS(=O)CC(=O)NCc2ccccc2)c(C)o1 (stereo unspecified) | - | - | - | - | . | - | - | ? | 0.0236 | - | ? | -
Oc1ccccc1CNc1ccc(OC(F)(F)F)cc1 | - | - | . | - | - | - | . | . | . | . | . | .
Nc1nc(C(F)(F)F)c(Br)c(=O)n1N | - | - | . | - | . | - | . | . | . | . | . | .
O=c1cc(CN2CCc3ccccc32)c2ccc(O)cc2o1 | - | - | . | - | . | - | - | - | - | - | 0.0176 | -
O=C(CCc1ccccc1)NNC(=O)c1ccc(F)cc1 | - | - | . | - | - | - | . | . | . | . | . | .
Nn1c(SC/C=C/c2ccccc2)nnc1-c1cccnc1 | - | - | - | - | - | - | . | . | . | . | . | .
c1cn(-c2ccc(-c3ccnc4ncnn34)cc2)cn1 | - | - | . | - | - | - | . | . | . | . | . | .
Cc1ccccc1SC1CCN(Cc2nc(C3CC3)no2)CC1 | - | - | . | - | - | - | . | . | . | . | . | .
COCCn1c(=NC(=O)c2cc3ccccc3oc2=O)sc2cc(S(N)(=O)=O)ccc21 | - | - | - | - | - | - | . | . | . | . | . | .
COc1cc(/C=C(\C#N)C(=O)NCc2ccccc2)ccc1OCc1ccc(C(=O)O)cc1 | - | . | . | - | -4.1 | - | - | 0.0088 | - | - | ? | -
C/C(=N/NC(=O)c1cccs1)c1ccco1 | - | - | - | - | 4.7 | - | - | 0.015 | - | ? | ? | 0.011
O=c1cc(-c2ccccc2)[nH]n1-c1ccc([N+](=O)[O-])cc1 | - | - | - | - | - | - | . | . | . | . | . | .
COc1ccccc1CN(C)CC(=O)Nc1ccc(Cl)cc1F | - | - | . | - | - | - | . | . | . | . | . | .
Cc1ccc(C(=O)C(C)OC(=O)c2ccccc2[N+](=O)[O-])cc1 (stereo unspecified) | - | - | - | - | - | - | . | . | . | . | . | .
c1ccc(-c2cnc(CSc3nnc4ccccn34)o2)cc1 | - | - | - | - | - | - | . | . | . | . | . | .
Cc1cccc(C)c1Nc1nnc(SCC(=O)c2ccc(Br)s2)s1 | - | - | - | - | - | - | . | . | . | . | . | .
COc1ccc(C2=NN(C(=O)c3cccs3)C(O)(C(F)(F)F)C2)cc1 (stereo unspecified) | - | - | . | - | 4.9 | - | ? | 0.0093 | - | ? | - | -
CC1Cc2ccccc2N1C(=O)CSc1nnnn1Cc1ccccc1 (stereo unspecified) | - | - | - | - | -3.6 | - | - | - | 0.023 | - | 0.015 | -
COc1ccccc1/C=C/C=N/n1c(-c2ccc(F)cc2)n[nH]c1=S | - | . | . | - | 5.3 | - | - | 0.015 | - | 0.011 | - | -
Cc1ccc(SCCc2ccc(C)nc2)cc1 | - | - | - | - | - | - | . | . | . | . | . | .
CCCOc1ccc(CN(CCC#N)C(=S)NC(=O)c2ccccc2)cc1 | - | - | - | - | 80.1 | - | 0.0554 | 0.108 | 0.074 | 0.103 | 0.111 | 0.0553
CCOc1ccccc1-n1nnnc1SCc1nc2ccccc2s1 | - | - | - | - | . | - | - | ? | 0.024 | 0.0058 | 0.013 | -
Cn1cc(Br)c(C(=O)Nc2c(F)c(F)c(F)c(F)c2F)n1 | - | - | - | - | -3.6 | - | ? | ? | - | - | - | -
CCCc1oc2c(c(=O)c1CC)C(=O)CC(C)(C)C2 | - | - | - | - | . | - | - | - | - | ? | - | -
CCC(C)(C)C1CCC(=NNC(=S)Nc2cccnc2)CC1 (stereo unspecified) | - | - | . | - | 24.1 | - | - | 0.0389 | - | 0.0219 | 0.0423 | 0.0126
SMILES | NPY1 pot ag | NPY-Y1 antag | NPY-Y2 antag | Furin inhibitor | KCC2 mod | NPY2 pot ag | KCC2 secondary | KCC2 bumet counter | KCC2 secondary2 | HEK293 Tl flux | KCC2 ouabain | HEK counter2
CCCCC(CCC(=O)O)(C(=O)OCC)c1csc(Nc2ccccc2)n1 (stereo unspecified) | - | - | . | - | -3.9 | - | - | - | - | - | 0.017 | -
COc1ccc(C)cc1NC(=O)CSc1nnc(COc2ccc(Cl)cc2)n1Cc1ccco1 | - | - | - | - | - | - | . | . | . | . | . | .
CCN(CC)S(=O)(=O)c1ccc(NC(=O)C(C)N(c2ccc(OC)cc2)S(C)(=O)=O)cc1 (stereo unspecified) | - | - | - | - | . | - | . | . | . | . | . | .
Oc1cccc2ccc(/C=C/c3cccs3)nc12 | - | - | - | - | 14.9 | - | - | 0.0186 | - | 0.0129 | ? | -
CN(Cc1ccccc1)C(=S)NC(=O)c1ccccc1 | - | - | . | - | 65 | - | 0.0562 | 0.161 | 0.0697 | 0.0847 | 0.127 | 0.036
CN1CCN(CC(=O)Nc2c(C#N)cnn2-c2ccccc2)CC1 | - | . | . | - | - | - | . | . | . | . | . | .
Cc1ccc(SCCNC(=S)Nc2cc(C)ccc2C)cc1 | - | - | - | - | . | - | - | - | - | ? | ? | -
COc1ccc(NC(=S)N2CCC(N(C)CC3CCCO3)CC2)cc1Cl (stereo unspecified) | - | - | - | - | - | - | . | . | . | . | . | .
